Laboratory results from ChEMBL document CHEMBL1124649, “Platelet activating factor antagonists: synthesis and structure-activity studies of novel PAF analogues modified in the phosphorylcholine moiety” (J Med Chem, 1989).

Columns and labels:
Assay type in all cases: functional
Mus musculus [1] = experiment: Time course of protecting effect on PAF-induced death in mice, at the dose of 1 mg/kg after 24 hr
Method in brief: (§1)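 Conscious male ICR-Jcl mice, 5-7 weeks old. Drug dissolved in saline (0.1 mL/10 g) given into the tail vein 8 or 24 h before PAF (50 μg/kg, iv); saline-only controls. Death defined as cessation of respiration. Survival rate recorded 60 min after PAF. 16 mice per compound, 142 controls; χ2 test versus control.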

Mus musculus [2] = experiment: Time course of protecting effect on PAF-induced death in mice, at the dose of 1 mg/kg after 8 hr; method in brief: as §1
Rattus norvegicus [3] = experiment: Compound was evaluated for the percent inhibition of the platelet activating factor (PAF) hypotension, after 120 min of intravenous injection of 0.1 mg/kg in rat; settings: 2 h
Rattus norvegicus [4] = experiment: Compound was evaluated for the percent inhibition of the platelet activating factor (PAF) hypotension, after 5 min of intravenous injection of 0.1 mg/kg in rat
Rattus norvegicus [5] = experiment: Compound was evaluated for the percent inhibition of the platelet activating factor (PAF) hypotension, after 60 min of intravenous injection of 0.1 mg/kg in rat; settings: 1 h
Rattus norvegicus [6] = experiment: Compound was evaluated for the percent inhibition of the platelet activating factor (PAF) hypotension, after 5 min of intravenous injection of 1 mg/kg in rat
Rattus norvegicus [7] = experiment: Compound was evaluated for the percent inhibition of the platelet activating factor (PAF) hypotension, after 120 min of intravenous injection of 1 mg/kg in rat; settings: 2 h
Rattus norvegicus [8] = experiment: Compound was evaluated for the percent inhibition of the platelet activating factor (PAF) hypotension, after 60 min of intravenous injection of 1 mg/kg in rat; settings: 1 h

Which survival at 1 mg/kg (Mus musculus [1]) does the source give for `CCCCCCCCCCCCCCCCCCNC(=O)OCC(COC(=O)N(Cc1csc[n+]1CC)C(C)=O)OC` (stereo not given) here?
Its survival at 1 mg/kg is 25%.

And the survival at 1 mg/kg (Mus musculus [2])?
Its survival at 1 mg/kg is 75%.

What about the inhibition in vivo at 0.1 mg/kg (Rattus norvegicus [3]) of the same compound?
Its inhibition in vivo at 0.1 mg/kg is 14%.

What about the inhibition in vivo at 0.1 mg/kg (Rattus norvegicus [4]) of the same compound?
Its inhibition in vivo at 0.1 mg/kg is 100%.

What about the inhibition in vivo at 0.1 mg/kg (Rattus norvegicus [5]) of the same compound?
Its inhibition in vivo at 0.1 mg/kg is 40%.

For `CCCCCCCCCCCCCCCCCCNC(=O)OC[C@@H](COC(=O)N(Cc1cccc[n+]1CC)C(C)=O)OC`, which inhibition in vivo at 0.1 mg/kg (Rattus norvegicus [3]) is on record?
The inhibition in vivo at 0.1 mg/kg was 17%.

And the inhibition in vivo at 0.1 mg/kg (Rattus norvegicus [4])?
Its inhibition in vivo at 0.1 mg/kg is 100%.

And the inhibition in vivo at 0.1 mg/kg (Rattus norvegicus [5])?
The inhibition in vivo at 0.1 mg/kg was 54%.

For `CCCCCCCCCCCCCCCCCCNC(=O)OCC(COC(=O)N(Cc1cccc[n+]1CCC)C(C)=O)OC` (stereo not given), which inhibition in vivo at 0.1 mg/kg (Rattus norvegicus [4]) is on record?
Its inhibition in vivo at 0.1 mg/kg is 45%.

What about the inhibition in vivo at 0.1 mg/kg (Rattus norvegicus [5]) of the same compound?
The inhibition in vivo at 0.1 mg/kg was 0%.

`CCCCCCCCCCCCCCCCCCNC(=O)OCC(COC(=O)N(Cc1cccc[n+]1C)C(C)=O)OC` (stereo not given) was tested. Which inhibition in vivo at 1 mg/kg (Rattus norvegicus [6]) did it give?
The inhibition in vivo at 1 mg/kg was 82%.

What about the inhibition in vivo at 1 mg/kg (Rattus norvegicus [7]) of the same compound?
The inhibition in vivo at 1 mg/kg was 33%.

What about the inhibition in vivo at 1 mg/kg (Rattus norvegicus [8]) of the same compound?
The inhibition in vivo at 1 mg/kg was 39%.

With `CCCCCCCCCCCCCCCCCCNC(=O)OCC(COC(=O)N(Cc1scc[n+]1CC)C(C)=O)OC` (stereo not given) as the compound, how does the inhibition in vivo at 0.1 mg/kg (Rattus norvegicus [3]) read?
Its inhibition in vivo at 0.1 mg/kg is 0%.

What about the inhibition in vivo at 0.1 mg/kg (Rattus norvegicus [4]) of the same compound?
The inhibition in vivo at 0.1 mg/kg was 100%.

And the inhibition in vivo at 0.1 mg/kg (Rattus norvegicus [5])?
Its inhibition in vivo at 0.1 mg/kg is 3%.

`CCCCCCCCCCCCCCCCCCNC(=O)OCC(COC(=O)N(Cc1scc[n+]1C)C(C)=O)OC` (stereo not given) was tested. Which inhibition in vivo at 1 mg/kg (Rattus norvegicus [6]) did it give?
Its inhibition in vivo at 1 mg/kg is 100%.

What about the inhibition in vivo at 0.1 mg/kg (Rattus norvegicus [3]) of the same compound?
The inhibition in vivo at 0.1 mg/kg was 0%.

What about the inhibition in vivo at 1 mg/kg (Rattus norvegicus [7]) of the same compound?
The inhibition in vivo at 1 mg/kg was 30%.

And the inhibition in vivo at 0.1 mg/kg (Rattus norvegicus [4])?
The inhibition in vivo at 0.1 mg/kg was 43%.

And the inhibition in vivo at 0.1 mg/kg (Rattus norvegicus [5])?
Its inhibition in vivo at 0.1 mg/kg is 6%.

What about the inhibition in vivo at 1 mg/kg (Rattus norvegicus [8]) of the same compound?
The inhibition in vivo at 1 mg/kg was 100%.

What does the source list for `CCCCCCCCCCCCCCCCCCNC(=O)OCC(COC(=O)N(Cc1cccc[n+]1CCCC)C(C)=O)OC` (stereo not given)?
inhibition in vivo at 1 mg/kg (Rattus norvegicus [6]): 100%; inhibition in vivo at 1 mg/kg (Rattus norvegicus [8]): 0%

For `CCCCCCCCCCCCCCCCCCNC(=O)OCC(COC(=O)N(Cc1csc[n+]1C)C(C)=O)OC` (stereo not given), which inhibition in vivo at 1 mg/kg (Rattus norvegicus [6]) is on record?
Its inhibition in vivo at 1 mg/kg is 92%.

And the inhibition in vivo at 1 mg/kg (Rattus norvegicus [7])?
The inhibition in vivo at 1 mg/kg was 4%.

What about the inhibition in vivo at 1 mg/kg (Rattus norvegicus [8]) of the same compound?
The inhibition in vivo at 1 mg/kg was 29%.

For `CCCCCCCCCCCCCCCCCCNC(=O)OCC(COC(=O)N(Cc1cccc[n+]1CC)C(C)=O)OC` (stereo not given) [CV-6209], which survival at 1 mg/kg (Mus musculus [1]) is on record?
The survival at 1 mg/kg was 69%.

What about the survival at 1 mg/kg (Mus musculus [2]) of the same compound?
The survival at 1 mg/kg was 100%.

What about the inhibition in vivo at 0.1 mg/kg (Rattus norvegicus [3]) of the same compound?
The inhibition in vivo at 0.1 mg/kg was 34%.

And the inhibition in vivo at 0.1 mg/kg (Rattus norvegicus [4])?
The inhibition in vivo at 0.1 mg/kg was 100%.

And the inhibition in vivo at 0.1 mg/kg (Rattus norvegicus [5])?
Its inhibition in vivo at 0.1 mg/kg is 55%.

`CCCCCCCCCCCCCCCCCCNC(=O)OC[C@H](COC(=O)N(Cc1cccc[n+]1CC)C(C)=O)OC` was tested. Which inhibition in vivo at 0.1 mg/kg (Rattus norvegicus [3]) did it give?
Its inhibition in vivo at 0.1 mg/kg is 20%.

What about the inhibition in vivo at 0.1 mg/kg (Rattus norvegicus [4]) of the same compound?
Its inhibition in vivo at 0.1 mg/kg is 100%.

And the inhibition in vivo at 0.1 mg/kg (Rattus norvegicus [5])?
The inhibition in vivo at 0.1 mg/kg was 36%.
